Experimental data collected from several papers.
Each line is one published result; the experiments were not run side by side.
Read-out: cell growth or viability

| Compound | cell line | method | concentration | time | measurement | value |
| --- | --- | --- | --- | --- | --- | --- |
| CCSc1nc(C2CC2)cc(C(F)(F)F)n1 | HEK-293T | ATP luminescence | – | 24 h | CC50 | > 60 µM |
| O[C@@H](CN1CCN(C(c2ccccc2)c2ccccc2)CC1)c1cc(Cl)cc2c1-c1ccc(Cl)cc1C2 | HepG2 | – | – | 48 h | CC50 | > 50 µM |
| Clc1ccc(OC2=CC(c3ccc[nH]3)=N/C2=C\NC23CC4CC(CC(C4)C2)C3)cc1 | HepG2 | MTT | – | 48 h | IC50 | 14.5 µM |
| COc1ccc2[nH]c(C(=O)Nc3nc(CC(=O)NN=Cc4cccc5ccccc45)cs3)cc2c1 (mixture of isomers) | HepG2 | MTT | – | – | IC50 | 24.2 µM |
| O[C@@H](CNCCN1CCN(C(c2ccccc2)c2ccccc2)CC1)c1cc(Cl)cc2c1-c1ccc(Cl)cc1C2 | HepG2 | MTT | – | 72 h | CC50 | 27.1 µM |
| O=C(Cc1csc(NC(=O)c2cc3ccccc3[nH]2)n1)NN=Cc1cccc2ccccc12 (mixture of isomers) | HepG2 | MTT | – | – | IC50 | 36 µM |
| CC[S+]([O-])c1nc(-c2ccccc2)cc(C(F)(F)F)n1 (stereo not shown) | HEK-293T | ATP luminescence | – | 24 h | CC50 | > 60 µM |
| CCCCNCC(O)c1cc(Cl)cc2c1-c1ccc(Cl)cc1C2 (racemic) | HepG2 | – | – | 48 h | CC50 | 6.4 µM |
| CCS(=O)(=O)c1nc(C2CC2)cc(C(F)(F)F)n1 | HEK-293T | ATP luminescence | – | 24 h | CC50 | 29 µM |
| COc1ccccc1C(=O)/C=C/c1cn(Cc2cn(-c3ccnc4cc(Cl)ccc34)nn2)c2ccccc12 | HepG2 | MTT | 100 µM | 24 h | viability | > 90% |
